From ChEMBL document CHEMBL5724801, “EUbOPEN Chemogenomics Library - Multiplex” (2024)
“And” between values parts separate entries of the source, which are not always exact repeats. Equal values may be shown once.

Test system: U2OS
Assay: Multiplex assay against U2OS
Assay type: toxicity, cell-based
Settings: human
Outline: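 Tubulin, mitochondrial-mass and membrane-permeability phenotypes are per cents of healthy-nucleus cells. Cells were gated by CellPathfinder machine learning into Hoechst high-intensity objects or normal cells, normal cells into healthy, pyknosed or fragmented nuclei, and pyknosed cells into mitotic or apoptotic. Before that, live cells stained at seeding with Hoechst33342, BioTracker Green Microtubule Cytoskeleton Dye, MitoTracker Red and Annexin V Alexa Fluor 680 were imaged on a CQ1 microscope at 37°C and 5% CO2 after compound addition.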

[1] = 12 h, 1 µM, compound concentration 1 uM
[2] = 12 h, 10 µM, compound concentration 10 uM
[3] = 24 h, 1 µM, compound concentration 1 uM
[4] = 24 h, 10 µM, compound concentration 10 uM
[5] = 48 h, 1 µM, compound concentration 1 uM
[6] = 48 h, 10 µM, compound concentration 10 uM

SMILES: C=C(C)[C@H]1CN[C@H](C(=O)O)[C@H]1CC(=O)O [KAINIC ACID]
- Population Apoptotic (%) [1]: 30.91% and 58.82%
- Population Fragmented Nuclei (%) [1]: 1.23% and 1.12%
- Population Healthy Nuclei (%) [1]: 87.5% and 89.39%
- Population Hoechst High Intensity Objects (%) [1]: 0%
- Population Membrane Permeable-Phenotype (%) [1]: 1.41% and 1.88%
- Population Mitochondria Different-Phenotype (%) [1]: 0.23% and 4.38%
- Population Mitotic Cells (%) [1]: 69.09% and 41.18%
- Population Normal (%) [1]: 100%
- Population Pyknosed Nuclei (%) [1]: 11.27% and 9.5%
- Population Tubulin-Different-Phenotype (%) [1]: 0.7% and 0.62%
- Total Cell Count [1]: 488 and 179
- Population Apoptotic (%) [2]: 57.14% and 30.77%
- Population Fragmented Nuclei (%) [2]: 0.95% and 4.3%
- Population Healthy Nuclei (%) [2]: 89.13% and 81.72%
- Population Hoechst High Intensity Objects (%) [2]: 0%
- Population Membrane Permeable-Phenotype (%) [2]: 0.27% and 3.29%
- Population Mitochondria Different-Phenotype (%) [2]: 0.27% and 4.61%
- Population Mitotic Cells (%) [2]: 42.86% and 69.23%
- Population Normal (%) [2]: 100%
- Population Pyknosed Nuclei (%) [2]: 9.93% and 13.98%
- Population Tubulin-Different-Phenotype (%) [2]: 0.53% and 0%
- Total Cell Count [2]: 423 and 186
- Population Apoptotic (%) [3]: 37.88% and 41.38%
- Population Fragmented Nuclei (%) [3]: 1.93% and 1.32%
- Population Healthy Nuclei (%) [3]: 88.3% and 85.96%
- Population Hoechst High Intensity Objects (%) [3]: 0%
- Population Membrane Permeable-Phenotype (%) [3]: 0.84% and 3.06%
- Population Mitochondria Different-Phenotype (%) [3]: 0.17% and 5.61%
- Population Mitotic Cells (%) [3]: 62.12% and 58.62%
- Population Normal (%) [3]: 100%
- Population Pyknosed Nuclei (%) [3]: 9.78% and 12.72%
- Population Tubulin-Different-Phenotype (%) [3]: 0.5% and 0.51%
- Total Cell Count [3]: 675 and 228
- Population Apoptotic (%) [4]: 43.86% and 44.44%
- Population Fragmented Nuclei (%) [4]: 0.5% and 1.63%
- Population Healthy Nuclei (%) [4]: 90.02% and 91.02%
- Population Hoechst High Intensity Objects (%) [4]: 0%
- Population Membrane Permeable-Phenotype (%) [4]: 0.37% and 1.79%
- Population Mitochondria Different-Phenotype (%) [4]: 0% and 2.69%
- Population Mitotic Cells (%) [4]: 56.14% and 55.56%
- Population Normal (%) [4]: 100%
- Population Pyknosed Nuclei (%) [4]: 9.48% and 7.35%
- Population Tubulin-Different-Phenotype (%) [4]: 0.92% and 0.9%
- Total Cell Count [4]: 601 and 245
- Population Apoptotic (%) [5]: 36.05% and 33.33%
- Population Fragmented Nuclei (%) [5]: 2.72% and 1.63%
- Population Healthy Nuclei (%) [5]: 90.38% and 86.14%
- Population Hoechst High Intensity Objects (%) [5]: 0%
- Population Membrane Permeable-Phenotype (%) [5]: 0.98% and 1.89%
- Population Mitochondria Different-Phenotype (%) [5]: 0.44% and 1.89%
- Population Mitotic Cells (%) [5]: 63.95% and 66.67%
- Population Normal (%) [5]: 100%
- Population Pyknosed Nuclei (%) [5]: 6.89% and 12.23%
- Population Tubulin-Different-Phenotype (%) [5]: 0.62% and 0.95%
- Population Apoptotic (%) [6]: 44.57% and 57.89%
- Population Fragmented Nuclei (%) [6]: 3.7% and 0.47%
- Population Healthy Nuclei (%) [6]: 88.18% and 90.59%
- Population Hoechst High Intensity Objects (%) [6]: 0%
- Population Membrane Permeable-Phenotype (%) [6]: 0.8% and 2.08%
- Population Mitochondria Different-Phenotype (%) [6]: 0.2% and 2.08%
- Population Mitotic Cells (%) [6]: 55.43% and 42.11%
- Population Normal (%) [6]: 100%
- Population Pyknosed Nuclei (%) [6]: 8.11% and 8.94%
- Population Tubulin-Different-Phenotype (%) [6]: 0.7% and 1.3%
- Total Cell Count [6]: 1134 and 425

SMILES: CCCCCCNC(=O)Nc1ccc(S(=O)(=O)Nc2ccc(CCNC[C@H](O)COc3ccc(O)cc3)cc2)cc1 [L-755507]
- Population Apoptotic (%) [1]: 86% and 100%
- Population Fragmented Nuclei (%) [1]: 22% and 18%
- Population Healthy Nuclei (%) [1]: 67% and 75%
- Population Hoechst High Intensity Objects (%) [1]: 4% and 0%
- Population Membrane Permeable-Phenotype (%) [1]: 4% and 10%
- Population Mitochondria Different-Phenotype (%) [1]: 4% and 1%
- Population Mitotic Cells (%) [1]: 13% and 0%
- Population Normal (%) [1]: 95% and 99%
- Population Pyknosed Nuclei (%) [1]: 9% and 5%
- Population Tubulin-Different-Phenotype (%) [1]: 4% and 5%
- Total Cell Count [1]: 231 and 120
- Population Apoptotic (%) [2]: 60% and 72%
- Population Fragmented Nuclei (%) [2]: 31% and 19%
- Population Healthy Nuclei (%) [2]: 59% and 72%
- Population Hoechst High Intensity Objects (%) [2]: 3% and 2%
- Population Membrane Permeable-Phenotype (%) [2]: 13% and 19%
- Population Mitochondria Different-Phenotype (%) [2]: 11% and 15%
- Population Mitotic Cells (%) [2]: 40% and 27%
- Population Normal (%) [2]: 96% and 97%
- Population Pyknosed Nuclei (%) [2]: 9% and 8%
- Population Tubulin-Different-Phenotype (%) [2]: 10% and 15%
- Total Cell Count [2]: 282 and 140
- Population Apoptotic (%) [3]: 83% and 92%
- Population Fragmented Nuclei (%) [3]: 22% and 23%
- Population Healthy Nuclei (%) [3]: 66% and 67%
- Population Hoechst High Intensity Objects (%) [3]: 4% and 2%
- Population Membrane Permeable-Phenotype (%) [3]: 5% and 11%
- Population Mitochondria Different-Phenotype (%) [3]: 5% and 1%
- Population Mitotic Cells (%) [3]: 16% and 7%
- Population Normal (%) [3]: 95% and 97%
- Population Pyknosed Nuclei (%) [3]: 11% and 9%
- Population Tubulin-Different-Phenotype (%) [3]: 3% and 5%
- Total Cell Count [3]: 285 and 143
- Population Apoptotic (%) [4]: 85% and 88%
- Population Fragmented Nuclei (%) [4]: 25% and 14%
- Population Healthy Nuclei (%) [4]: 65% and 79%
- Population Hoechst High Intensity Objects (%) [4]: 2%
- Population Membrane Permeable-Phenotype (%) [4]: 7% and 9%
- Population Mitochondria Different-Phenotype (%) [4]: 4% and 5%
- Population Mitotic Cells (%) [4]: 14% and 11%
- Population Normal (%) [4]: 97%
- Population Pyknosed Nuclei (%) [4]: 9% and 6%
- Population Tubulin-Different-Phenotype (%) [4]: 3% and 6%
- Total Cell Count [4]: 307 and 149
- Population Apoptotic (%) [5]: 78% and 91%
- Population Fragmented Nuclei (%) [5]: 14% and 26%
- Population Healthy Nuclei (%) [5]: 74% and 61%
- Population Hoechst High Intensity Objects (%) [5]: 1% and 4%
- Population Membrane Permeable-Phenotype (%) [5]: 6% and 12%
- Population Mitochondria Different-Phenotype (%) [5]: 3% and 5%
- Population Mitotic Cells (%) [5]: 21% and 8%
- Population Normal (%) [5]: 98% and 95%
- Population Pyknosed Nuclei (%) [5]: 11% and 12%
- Population Tubulin-Different-Phenotype (%) [5]: 3% and 6%
- Total Cell Count [5]: 422 and 188
- Population Apoptotic (%) [6]: 80% and 94%
- Population Fragmented Nuclei (%) [6]: 19% and 13%
- Population Healthy Nuclei (%) [6]: 70% and 78%
- Population Hoechst High Intensity Objects (%) [6]: 2% and 1%
- Population Membrane Permeable-Phenotype (%) [6]: 7%
- Population Mitochondria Different-Phenotype (%) [6]: 2% and 3%
- Population Normal (%) [6]: 97% and 98%
- Population Pyknosed Nuclei (%) [6]: 9% and 7%
- Population Tubulin-Different-Phenotype (%) [6]: 4% and 6%
- Total Cell Count [6]: 419 and 242

SMILES: CN1CCN2c3ncccc3Cc3ccccc3C2C1 (configuration not stated) [MIRTAZAPINE]
- Population Apoptotic (%) [1]: 82% and 100%
- Population Fragmented Nuclei (%) [1]: 21%
- Population Healthy Nuclei (%) [1]: 67% and 72%
- Population Hoechst High Intensity Objects (%) [1]: 1%
- Population Membrane Permeable-Phenotype (%) [1]: 3% and 5%
- Population Mitochondria Different-Phenotype (%) [1]: 1% and 6%
- Population Mitotic Cells (%) [1]: 17% and 0%
- Population Normal (%) [1]: 99% and 98%
- Population Pyknosed Nuclei (%) [1]: 11% and 6%
- Population Tubulin-Different-Phenotype (%) [1]: 2% and 3%
- Population Apoptotic (%) [2]: 73% and 66%
- Population Fragmented Nuclei (%) [2]: 19% and 13%
- Population Healthy Nuclei (%) [2]: 71% and 82%
- Population Hoechst High Intensity Objects (%) [2]: 3%
- Population Membrane Permeable-Phenotype (%) [2]: 6% and 3%
- Population Mitochondria Different-Phenotype (%) [2]: 5% and 4%
- Population Mitotic Cells (%) [2]: 26% and 33%
- Population Normal (%) [2]: 96%
- Population Pyknosed Nuclei (%) [2]: 8% and 3%
- Population Tubulin-Different-Phenotype (%) [2]: 6% and 0%
- Population Apoptotic (%) [3]: 85% and 100%
- Population Fragmented Nuclei (%) [3]: 15% and 26%
- Population Healthy Nuclei (%) [3]: 76% and 63%
- Population Hoechst High Intensity Objects (%) [3]: 2% and 3%
- Population Membrane Permeable-Phenotype (%) [3]: 5% and 3%
- Population Mitochondria Different-Phenotype (%) [3]: 3%
- Population Mitotic Cells (%) [3]: 14% and 0%
- Population Normal (%) [3]: 97% and 96%
- Population Pyknosed Nuclei (%) [3]: 8% and 10%
- Population Tubulin-Different-Phenotype (%) [3]: 2% and 4%
- Population Apoptotic (%) [4]: 89% and 83%
- Population Fragmented Nuclei (%) [4]: 18% and 9%
- Population Healthy Nuclei (%) [4]: 71% and 85%
- Population Hoechst High Intensity Objects (%) [4]: 2% and 0%
- Population Membrane Permeable-Phenotype (%) [4]: 4% and 5%
- Population Mitochondria Different-Phenotype (%) [4]: 2%
- Population Mitotic Cells (%) [4]: 10% and 16%
- Population Normal (%) [4]: 97% and 99%
- Population Pyknosed Nuclei (%) [4]: 9% and 5%
- Population Tubulin-Different-Phenotype (%) [4]: 0% and 5%
- Total Cell Count [4]: 314 and 108
- Population Apoptotic (%) [5]: 83% and 92%
- Population Fragmented Nuclei (%) [5]: 12% and 20%
- Population Healthy Nuclei (%) [5]: 76% and 68%
- Population Hoechst High Intensity Objects (%) [5]: 2% and 4%
- Population Membrane Permeable-Phenotype (%) [5]: 4% and 8%
- Population Mitochondria Different-Phenotype (%) [5]: 2% and 4%
- Population Mitotic Cells (%) [5]: 16% and 7%
- Population Normal (%) [5]: 97% and 95%
- Population Pyknosed Nuclei (%) [5]: 10% and 11%
- Population Tubulin-Different-Phenotype (%) [5]: 3% and 1%
- Population Apoptotic (%) [6]: 95% and 100%
- Population Fragmented Nuclei (%) [6]: 15% and 12%
- Population Healthy Nuclei (%) [6]: 75% and 78%
- Population Hoechst High Intensity Objects (%) [6]: 2%
- Population Membrane Permeable-Phenotype (%) [6]: 7% and 3%
- Population Mitochondria Different-Phenotype (%) [6]: 4% and 3%
- Population Mitotic Cells (%) [6]: 5% and 0%
- Population Normal (%) [6]: 97%
- Population Pyknosed Nuclei (%) [6]: 9%
- Population Tubulin-Different-Phenotype (%) [6]: 5% and 3%
- Total Cell Count [6]: 435 and 170
